Test [1] addresses T1, RAC-alpha serine/threonine-protein kinase (Homo sapiens, UniProt P31749). The experiment in a line: Inhibition of recombinant AKT1 using GSK3 as substrate assessed as inhibition of [33P]Phosphate incorporation into substrate after 80 mins by scintillation counting. The method, boiled down: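 Recombinant AKT1 was assayed radiometrically with [33P]-ATP (about 5×10^5 cpm/well) and GSK3(14-27) substrate at 2000 ng/50 µL. Buffer was 60 mM HEPES-NaOH pH 7.5 with 3 mM MgCl2 and 3 mM MnCl2, and compound was added in 10% DMSO. After 80 min at 30 °C the reaction was stopped with 2% phosphoric acid, washed with 0.9% NaCl and 33P incorporation counted by scintillation.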

Test [2] concerns the target T2, Aurora kinase B (Homo sapiens, UniProt Q96GD4). The experiment in a line: Inhibition of recombinant Aurora B using tetra(LRRWSLG) as substrate assessed as inhibition of [33P]Phosphate incorporation into substrate after 80 mins by scintillation counting.
For test [3], the target named is T3, Focal adhesion kinase 1 (Homo sapiens, UniProt Q05397). Briefly: Inhibition of recombinant FAK using poly(Glu,Tyr)4 as substrate assessed as inhibition of [33P]Phosphate incorporation into substrate after 80 mins by scintillation counting.
Test [4] has as its target T4, Vascular endothelial growth factor receptor 2 (Homo sapiens, UniProt P35968). Briefly: Inhibition of recombinant VEGFR2 using poly(Glu,Tyr)4 as substrate assessed as inhibition of [33P]Phosphate incorporation into substrate after 80 mins by scintillation counting.
Test [5] has as its target T5, Serine/threonine-protein kinase PLK1 (Homo sapiens, UniProt P53350). The experiment in a line: Inhibition of recombinant PLK1 using RBERCHKtide as substrate assessed as inhibition of [33P]Phosphate incorporation into substrate after 80 mins by scintillation counting. Put shortly: (§1)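 PLK1 (recombinant) was phosphorylating RBER-CHKtide at 2000 ng/50 µL with [33P]-ATP (about 5×10^5 cpm/well). Buffer was 60 mM HEPES-NaOH pH 7.5 with 3 mM MgCl2 and 3 mM MnCl2. After 80 min at 30 °C, 2% phosphoric acid stopped the reaction and wells were washed with saline. Incorporated 33P was counted, with residual activity relative to enzyme-free and inhibitor-free controls.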

Test [6] concerns the target T1, RAC-alpha serine/threonine-protein kinase. The experiment in a line: Inhibition of recombinant AKT1 using GSK3 as substrate assessed as inhibition of [33P]Phosphate incorporation into substrate at <10 uM after 80 mins by scintillation counting. Put shortly: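 Recombinant AKT1 was assayed radiometrically with [33P]-ATP (about 5×10^5 cpm/well) and GSK3(14-27) substrate at 2000 ng/50 µL. Buffer was 60 mM HEPES-NaOH pH 7.5 with 3 mM MgCl2 and 3 mM MnCl2, and compound was added in 10% DMSO. After 80 min at 30 °C the reaction was stopped with 2% phosphoric acid, washed with 0.9% NaCl and 33P incorporation counted by scintillation. Residual activity was set against no-enzyme and no-inhibitor controls.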

For test [7], the target named is T2, Aurora kinase B. Briefly: Inhibition of recombinant Aurora B using tetra(LRRWSLG) as substrate assessed as inhibition of [33P]Phosphate incorporation into substrate at <10 uM after 80 mins by scintillation counting. Put shortly:
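Recombinant Aurora B was assayed with [33P]-ATP (about 5×10^5 cpm/well) and tetra(LRRWSLG) substrate at 500 ng/50 µL. Buffer was 60 mM HEPES-NaOH pH 7.5 with 3 mM MgCl2 and 3 mM MnCl2. Incubation ran 80 min at 30 °C and was stopped with 2% phosphoric acid, then washed with saline. Bound 33P was counted by scintillation, with activity normalised to no-enzyme (0%) and no-inhibitor (100%) controls.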

Test [8] has as its target T3, Focal adhesion kinase 1. Briefly: Inhibition of recombinant FAK using poly(Glu,Tyr)4 as substrate assessed as inhibition of [33P]Phosphate incorporation into substrate at <10 uM after 80 mins by scintillation counting. The method, boiled down: (§2)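 FAK and VEGF-R2 were each tested as recombinant kinase with poly(Glu,Tyr)4:1 substrate at 125 ng/50 µL and [33P]-ATP (about 5×10^5 cpm/well). Buffer was 60 mM HEPES-NaOH pH 7.5 with 3 mM MgCl2 and 3 mM MnCl2. Reactions ran 80 min at 30 °C and were quenched with 2% phosphoric acid and washed with 0.9% NaCl. Scintillation counts were normalised between no-enzyme and uninhibited controls.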
Target sequence in this assay (Q05397 2-1052 limits assumed): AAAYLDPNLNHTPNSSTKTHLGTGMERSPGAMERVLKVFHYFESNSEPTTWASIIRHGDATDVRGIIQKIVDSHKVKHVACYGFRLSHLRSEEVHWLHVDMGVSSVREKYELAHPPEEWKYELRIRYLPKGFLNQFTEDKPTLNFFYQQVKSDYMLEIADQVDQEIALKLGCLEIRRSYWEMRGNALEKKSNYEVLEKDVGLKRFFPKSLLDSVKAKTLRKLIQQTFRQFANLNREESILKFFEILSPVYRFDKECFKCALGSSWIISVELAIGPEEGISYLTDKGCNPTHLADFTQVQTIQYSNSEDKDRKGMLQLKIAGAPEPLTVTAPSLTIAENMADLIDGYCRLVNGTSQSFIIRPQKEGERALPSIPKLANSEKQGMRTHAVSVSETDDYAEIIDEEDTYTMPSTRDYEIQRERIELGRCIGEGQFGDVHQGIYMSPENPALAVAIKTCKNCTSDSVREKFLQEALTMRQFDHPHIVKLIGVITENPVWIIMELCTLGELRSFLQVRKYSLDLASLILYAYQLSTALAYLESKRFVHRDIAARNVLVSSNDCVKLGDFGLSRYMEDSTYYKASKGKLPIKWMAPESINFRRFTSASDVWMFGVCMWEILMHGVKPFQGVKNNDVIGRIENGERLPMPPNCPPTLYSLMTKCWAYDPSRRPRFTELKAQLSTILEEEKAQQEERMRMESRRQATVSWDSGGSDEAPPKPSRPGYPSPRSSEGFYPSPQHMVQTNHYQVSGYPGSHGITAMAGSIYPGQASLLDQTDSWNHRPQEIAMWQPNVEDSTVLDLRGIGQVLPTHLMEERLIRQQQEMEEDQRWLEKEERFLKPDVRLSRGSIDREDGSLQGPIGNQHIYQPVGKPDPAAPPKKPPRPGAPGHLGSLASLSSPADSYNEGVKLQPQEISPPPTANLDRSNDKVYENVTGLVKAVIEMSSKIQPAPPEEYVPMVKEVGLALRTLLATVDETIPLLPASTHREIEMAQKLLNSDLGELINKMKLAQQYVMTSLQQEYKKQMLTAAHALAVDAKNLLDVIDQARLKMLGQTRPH

Test [9] has as its target T4, Vascular endothelial growth factor receptor 2. Briefly: Inhibition of recombinant VEGFR2 using poly(Glu,Tyr)4 as substrate assessed as inhibition of [33P]Phosphate incorporation into substrate at <10 uM after 80 mins by scintillation counting. Put shortly: as §2
Test [10] has as its target T5, Serine/threonine-protein kinase PLK1. Briefly: Inhibition of recombinant PLK1 using RBERCHKtide as substrate assessed as inhibition of [33P]Phosphate incorporation into substrate at <10 uM after 80 mins by scintillation counting. The method, boiled down:
as §1

For test [11], the target named is T6, NUAK family SNF1-like kinase 1 (Homo sapiens) (UniProt O60285).
T6 sequence (whole entry): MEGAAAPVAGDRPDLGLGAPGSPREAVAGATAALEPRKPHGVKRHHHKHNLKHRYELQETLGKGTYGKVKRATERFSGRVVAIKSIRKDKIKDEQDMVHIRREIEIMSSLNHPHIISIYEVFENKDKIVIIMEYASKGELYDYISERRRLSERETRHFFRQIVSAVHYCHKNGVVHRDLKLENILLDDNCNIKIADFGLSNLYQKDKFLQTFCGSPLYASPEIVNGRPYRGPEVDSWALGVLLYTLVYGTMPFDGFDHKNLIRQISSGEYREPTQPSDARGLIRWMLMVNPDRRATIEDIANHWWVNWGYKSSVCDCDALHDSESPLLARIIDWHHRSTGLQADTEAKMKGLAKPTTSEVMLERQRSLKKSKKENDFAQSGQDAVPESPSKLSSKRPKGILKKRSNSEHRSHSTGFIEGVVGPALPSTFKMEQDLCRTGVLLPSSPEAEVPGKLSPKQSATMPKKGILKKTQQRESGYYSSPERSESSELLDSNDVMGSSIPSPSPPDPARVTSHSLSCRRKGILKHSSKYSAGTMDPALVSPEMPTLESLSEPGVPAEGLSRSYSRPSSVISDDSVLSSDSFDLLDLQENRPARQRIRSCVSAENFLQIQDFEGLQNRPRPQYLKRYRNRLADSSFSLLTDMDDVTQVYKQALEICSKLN
Briefly: Inhibition of recombinant ARK5 at <10 uM by radiometric kinase assay. Put shortly:
(§3)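 Recombinant kinases were tested in a radiometric 33P-ATP assay in 60 mM HEPES-NaOH pH 7.5 with 3 mM MgCl2 and 3 mM MnCl2, with compound added in 10% DMSO. Incubation was 80 min at 30 °C, stopped with 2% phosphoric acid and washed. 33P incorporation was scintillation-counted, and activity was scaled between no-enzyme and no-inhibitor controls.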

Test [12] deals with Tyrosine-protein kinase receptor UFO (Homo sapiens) (UniProt P30530). Briefly: Inhibition of recombinant AXL at <10 uM by radiometric kinase assay. The method, boiled down: as §3
Test [13] deals with Insulin-like growth factor 1 receptor (Homo sapiens) (UniProt P08069). Briefly: Inhibition of recombinant IGF1R at <10 uM by radiometric kinase assay. Put shortly: as §3
Test [14] addresses Hepatocyte growth factor receptor (Homo sapiens) (UniProt P08581). The experiment in a line: Inhibition of recombinant MET at <10 uM by radiometric kinase assay. The method, boiled down: as §3
Test [15] deals with Serine/threonine-protein kinase N1 (Homo sapiens) (UniProt Q16512). The experiment in a line: Inhibition of recombinant PRK1 at <10 uM by radiometric kinase assay. The method, boiled down:
as §3

Test [16] deals with Proto-oncogene tyrosine-protein kinase Src (Homo sapiens) (UniProt P12931). The experiment in a line: Inhibition of recombinant SRC at <10 uM by radiometric kinase assay. Put shortly:
as §3

Active and inactive are the calls of the source. No cut-off for these calls is given here.

Usually IC50 stands for the concentration that inhibits the measured activity by half.

Chain of Tyrosine-protein kinase receptor UFO (Homo sapiens) (P30530 whole entry): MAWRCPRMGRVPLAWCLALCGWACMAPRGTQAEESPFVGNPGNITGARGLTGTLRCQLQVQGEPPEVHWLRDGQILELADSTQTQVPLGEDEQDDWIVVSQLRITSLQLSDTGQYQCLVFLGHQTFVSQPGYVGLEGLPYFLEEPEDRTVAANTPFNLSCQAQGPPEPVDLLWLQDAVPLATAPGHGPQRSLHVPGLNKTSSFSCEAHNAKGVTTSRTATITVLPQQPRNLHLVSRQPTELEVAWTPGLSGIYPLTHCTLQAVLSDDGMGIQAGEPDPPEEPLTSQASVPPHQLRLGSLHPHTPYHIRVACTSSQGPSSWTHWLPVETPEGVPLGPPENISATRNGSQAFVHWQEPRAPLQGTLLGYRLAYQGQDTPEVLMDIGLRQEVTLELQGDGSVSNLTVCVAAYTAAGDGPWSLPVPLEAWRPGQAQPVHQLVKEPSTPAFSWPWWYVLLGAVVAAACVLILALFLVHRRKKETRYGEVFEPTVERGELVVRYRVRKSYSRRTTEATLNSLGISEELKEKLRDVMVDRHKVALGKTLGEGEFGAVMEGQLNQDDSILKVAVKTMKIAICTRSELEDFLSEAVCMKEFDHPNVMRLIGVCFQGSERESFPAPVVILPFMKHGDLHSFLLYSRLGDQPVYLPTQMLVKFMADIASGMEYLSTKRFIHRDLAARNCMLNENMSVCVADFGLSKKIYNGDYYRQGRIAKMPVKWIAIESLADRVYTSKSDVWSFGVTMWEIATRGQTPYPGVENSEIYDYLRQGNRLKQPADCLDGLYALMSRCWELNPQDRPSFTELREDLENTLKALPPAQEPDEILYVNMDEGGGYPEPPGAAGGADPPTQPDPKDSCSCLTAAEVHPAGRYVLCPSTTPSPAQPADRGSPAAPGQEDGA
T2 sequence (Q96GD4 whole entry): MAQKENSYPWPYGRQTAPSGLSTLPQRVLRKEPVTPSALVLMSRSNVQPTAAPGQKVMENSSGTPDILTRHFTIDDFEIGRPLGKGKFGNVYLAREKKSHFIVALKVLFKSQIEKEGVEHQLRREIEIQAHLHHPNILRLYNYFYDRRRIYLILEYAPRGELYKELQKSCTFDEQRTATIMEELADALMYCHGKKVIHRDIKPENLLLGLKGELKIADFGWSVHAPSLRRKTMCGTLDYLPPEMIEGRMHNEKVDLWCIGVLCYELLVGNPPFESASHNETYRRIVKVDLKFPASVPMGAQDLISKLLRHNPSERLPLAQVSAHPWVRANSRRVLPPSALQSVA
Chain of Insulin-like growth factor 1 receptor (Homo sapiens) (P08069 31-736 limits assumed): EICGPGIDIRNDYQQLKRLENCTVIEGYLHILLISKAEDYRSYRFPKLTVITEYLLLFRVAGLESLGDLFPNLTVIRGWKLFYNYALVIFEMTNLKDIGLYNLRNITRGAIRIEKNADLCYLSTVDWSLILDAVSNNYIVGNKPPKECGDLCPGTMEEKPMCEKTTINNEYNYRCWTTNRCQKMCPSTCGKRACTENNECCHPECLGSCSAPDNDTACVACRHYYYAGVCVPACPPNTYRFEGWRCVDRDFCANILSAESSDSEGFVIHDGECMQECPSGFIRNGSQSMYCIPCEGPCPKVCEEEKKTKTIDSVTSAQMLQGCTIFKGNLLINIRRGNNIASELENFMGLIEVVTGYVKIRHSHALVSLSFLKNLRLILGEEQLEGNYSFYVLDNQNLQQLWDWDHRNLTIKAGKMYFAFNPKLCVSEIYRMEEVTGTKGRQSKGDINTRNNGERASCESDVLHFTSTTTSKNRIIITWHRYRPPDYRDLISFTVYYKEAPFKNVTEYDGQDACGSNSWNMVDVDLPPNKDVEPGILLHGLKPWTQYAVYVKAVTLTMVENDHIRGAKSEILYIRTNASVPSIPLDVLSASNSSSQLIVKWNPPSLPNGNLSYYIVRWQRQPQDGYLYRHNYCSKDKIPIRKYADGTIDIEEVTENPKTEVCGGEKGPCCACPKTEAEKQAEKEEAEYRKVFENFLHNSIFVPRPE
Chain of Insulin-like growth factor 1 receptor (Homo sapiens) (P08069 741-1367 limits assumed): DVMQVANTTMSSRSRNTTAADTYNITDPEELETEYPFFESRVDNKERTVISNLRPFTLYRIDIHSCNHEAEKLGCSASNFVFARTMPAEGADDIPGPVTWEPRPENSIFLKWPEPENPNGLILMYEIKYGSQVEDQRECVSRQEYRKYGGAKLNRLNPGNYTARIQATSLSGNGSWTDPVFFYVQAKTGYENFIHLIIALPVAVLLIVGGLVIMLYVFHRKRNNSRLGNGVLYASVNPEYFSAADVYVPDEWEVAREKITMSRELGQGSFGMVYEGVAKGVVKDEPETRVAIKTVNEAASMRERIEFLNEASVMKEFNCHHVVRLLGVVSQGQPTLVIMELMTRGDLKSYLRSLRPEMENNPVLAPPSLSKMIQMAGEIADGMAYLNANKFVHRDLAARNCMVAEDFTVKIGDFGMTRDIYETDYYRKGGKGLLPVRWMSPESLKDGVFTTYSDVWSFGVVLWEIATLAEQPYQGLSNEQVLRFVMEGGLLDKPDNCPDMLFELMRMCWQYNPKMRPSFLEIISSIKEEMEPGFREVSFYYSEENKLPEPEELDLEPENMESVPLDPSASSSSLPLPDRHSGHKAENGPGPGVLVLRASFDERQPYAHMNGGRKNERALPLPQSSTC
T4 sequence (P35968 whole entry): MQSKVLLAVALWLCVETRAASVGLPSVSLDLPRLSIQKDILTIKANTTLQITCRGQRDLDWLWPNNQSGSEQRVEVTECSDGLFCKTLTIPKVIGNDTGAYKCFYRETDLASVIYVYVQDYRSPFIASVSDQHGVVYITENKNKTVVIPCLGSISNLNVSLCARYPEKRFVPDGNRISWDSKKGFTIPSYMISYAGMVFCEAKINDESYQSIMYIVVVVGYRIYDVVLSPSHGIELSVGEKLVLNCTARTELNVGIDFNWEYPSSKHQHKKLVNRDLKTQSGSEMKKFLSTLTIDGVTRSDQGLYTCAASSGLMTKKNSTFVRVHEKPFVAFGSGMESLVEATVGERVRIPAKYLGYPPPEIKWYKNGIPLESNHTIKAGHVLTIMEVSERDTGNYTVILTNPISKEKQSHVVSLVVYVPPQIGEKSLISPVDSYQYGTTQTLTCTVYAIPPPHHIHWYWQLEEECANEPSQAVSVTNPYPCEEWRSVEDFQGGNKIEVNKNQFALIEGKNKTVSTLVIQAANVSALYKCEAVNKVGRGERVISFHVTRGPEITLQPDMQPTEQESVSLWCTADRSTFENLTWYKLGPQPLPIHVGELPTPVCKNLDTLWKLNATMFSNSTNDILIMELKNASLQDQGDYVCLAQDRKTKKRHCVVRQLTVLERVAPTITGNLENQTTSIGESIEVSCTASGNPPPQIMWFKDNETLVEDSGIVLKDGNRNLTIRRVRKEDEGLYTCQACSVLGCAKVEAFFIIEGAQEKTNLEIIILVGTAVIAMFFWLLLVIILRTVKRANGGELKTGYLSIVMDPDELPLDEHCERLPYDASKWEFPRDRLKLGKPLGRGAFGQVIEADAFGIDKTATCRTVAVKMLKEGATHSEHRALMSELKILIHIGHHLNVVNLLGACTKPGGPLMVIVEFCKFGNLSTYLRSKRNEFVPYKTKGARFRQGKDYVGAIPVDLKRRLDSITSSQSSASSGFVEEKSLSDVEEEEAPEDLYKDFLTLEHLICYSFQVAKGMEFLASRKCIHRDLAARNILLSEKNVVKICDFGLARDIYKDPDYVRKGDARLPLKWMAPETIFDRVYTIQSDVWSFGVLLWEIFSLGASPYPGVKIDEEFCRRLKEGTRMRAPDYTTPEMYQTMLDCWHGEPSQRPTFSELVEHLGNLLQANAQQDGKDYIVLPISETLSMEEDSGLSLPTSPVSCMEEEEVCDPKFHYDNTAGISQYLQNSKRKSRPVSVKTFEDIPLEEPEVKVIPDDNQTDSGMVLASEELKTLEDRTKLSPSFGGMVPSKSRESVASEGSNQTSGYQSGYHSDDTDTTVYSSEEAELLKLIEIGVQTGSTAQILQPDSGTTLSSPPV

For `CCOc1ccc(Nc2nccc(-c3nc4ccccc4n3C)n2)cc1`, the IC50 (in test [1]; at Aurora kinase B [2]; at Focal adhesion kinase 1 [3]; in test [4]; in [5]) was > 100 µM throughout. In addition, the inhibition entry (in test [6]; on Aurora kinase B [7]; at Focal adhesion kinase 1 [8]; in test [9]; in [10]; in [11]) was “inactive” in each case. Besides, the inhibition result in [12], in test [13], in test [14], in test [15] and in test [16] was “inactive” in each case.

Take `Cc1ccc(Nc2nccc(-c3nc4ccccc4n3C)n2)cc1`: the IC50 was determined as 58 µM at Focal adhesion kinase 1 [3] and 25 µM in test [4]. The inhibition result (in [6]; on Focal adhesion kinase 1 [8]; in test [9]; in test [10]; in test [11]; in test [12]) was “inactive” in each case. Besides, the inhibition result in test [13], in [14], in test [15] and in [16] was “inactive” in each case.

Consider `COc1ccc(Nc2nccc(-c3nc4ccccc4n3C)n2)cc1`, for which the IC50 in test [1] was 75 µM; at Aurora kinase B [2] it was 62 µM; on Focal adhesion kinase 1 [3], 27 µM; in test [4] it was 44 µM; in test [5], 15 µM. Besides, the inhibition result (in test [6]; at Aurora kinase B [7]; on Focal adhesion kinase 1 [8]; in [9]; in test [10]; in test [11]) was “inactive” each time. The inhibition result in test [12], in test [13], in test [14], in test [15] and in test [16] was “inactive” each time.

As for `Cn1c(-c2ccnc(Nc3ccc(O)c(Cl)c3)n2)nc2ccccc21`, the IC50 in [1] is > 100 µM; at Aurora kinase B [2], 7 µM; on Focal adhesion kinase 1 [3], 10.4 µM; in test [4], 7.5 µM; in test [5], 6 µM.

As to `Cn1c(-c2ccnc(Nc3ccccc3)n2)nc2ccccc21`, the IC50 in test [1] was > 100 µM; at Aurora kinase B [2] it was > 100 µM; on Focal adhesion kinase 1 [3], 38 µM; in test [4] it was 13.4 µM; in test [5] it was 60 µM. Also, the inhibition entry (in [6]; on Aurora kinase B [7]; on Focal adhesion kinase 1 [8]; in test [9]; in test [10]; in test [11]) was “inactive” each time. Further, the inhibition result in test [12], in [13], in test [14], in [15] and in test [16] was “inactive” each time.

In the case of `Cn1c(-c2ccnc(Nc3ccc(Cl)cc3)n2)nc2ccccc21`, the values for the concentration for half-maximal inhibition (IC50) (in test [1]; at Focal adhesion kinase 1 [3]; in [4]) were 41 µM, 69 µM and 38 µM, respectively. Further, the inhibition entry (in [6]; on Focal adhesion kinase 1 [8]; in test [9]; in test [10]; in test [11]; in test [12]) was “inactive” in each case. Moreover, the inhibition entry in test [13], in test [14], in [15] and in test [16] was “inactive” each time.

With `Cn1c(-c2ccnc(Nc3cccc(O)c3)n2)nc2ccccc21`, the IC50 is > 100 µM in test [1]; 5.5 µM at Aurora kinase B [2]; 5.2 µM on Focal adhesion kinase 1 [3]; 3.2 µM in [4]; 3.7 µM in [5].

With `Cn1c(=O)c2ccc(-c3nc4ccccc4n3C)nc2n(C)c1=O`, the figures for the IC50 (at Focal adhesion kinase 1 [3]; in test [4]) were 92 µM and 85 µM, respectively. The inhibition result (in [6]; on Focal adhesion kinase 1 [8]; in test [9]; in test [10]; in test [11]; in test [12]) was “inactive” throughout. The inhibition result in [13], in test [14], in [15] and in [16] was “inactive” each time.

For the molecule `Cn1c(-c2ccnc(Nc3ccc(O)cc3)n2)nc2ccccc21`, the IC50 is > 100 µM in test [1]; 11.1 µM at Aurora kinase B [2]; 11.4 µM at Focal adhesion kinase 1 [3]; 9.2 µM in test [4]; 12 µM in test [5].

Source of the values: ChEMBL document CHEMBL2034932, “2-Anilino-4-(benzimidazol-2-yl)pyrimidines--a multikinase inhibitor scaffold with antiproliferative activity toward cancer cell lines” (Eur J Med Chem, 2012).
